For one protein, Km results are on record in ChEMBL document CHEMBL1128665, “Design, synthesis, and structure-activity relationship of novel dinucleotide analogs as agents against herpes and human immunodeficiency viruses” (J Med Chem, 1995).

Compound in data set [1]: Nc1ncnc2c1ncn2COCCO
In words: (§1) Km value was determined by competitive inhibition of Adenosine deaminase. A digest of the protocol: (§2)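 Deamination rates of the nucleoside or nucleotide substrates were followed with calf mucosal adenosine deaminase (EC 3.5.4.4) in buffer solution. Km and Vmax, expressed relative to ara-A, were derived from these rates.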

Compound in data set [2]: Nc1ncnc2c1ncn2COCCP(=O)(O)O
Described as §1. A digest of the protocol: as §2

Compound in data set [3]: Nc1ncnc2c1ncn2COCCP(=O)(O)O[C@H]1[C@H](O)[C@H](n2cnc3c(N)ncnc32)O[C@@H]1CO
The data set is described as §1. A digest of the protocol: as §2

Compound in data set [4]: Nc1ncnc2c1ncn2[C@@H]1O[C@H](CO)[C@@H](O)[C@H]1O
The data set is described as §1. In a few lines: as §2

Compound in data set [5]: COC(=O)C(C)NP(=O)(CCOCn1cnc2c(N)ncnc21)O[C@H]1[C@H](O)[C@H](n2cnc3c(N)ncnc32)O[C@@H]1CO
Put plainly: Km value was determined by competitive inhibition of Adenosine deaminase No reaction at 1500 uM.

What is called Km is the concentration of substrate that gives half-maximal velocity.

B1: Adenosine deaminase (Bos taurus), P56658 (protein)
chain: MAQTPAFNKPKVELHVHLDGAIKPETILYYGRKRGIALPADTPEELQNIIGMDKPLSLPEFLAKFDYYMPAIAGCREAVKRIAYEFVEMKAKDGVVYVEVRYSPHLLANSKVEPIPWNQAEGDLTPDEVVSLVNQGLQEGERDFGVKVRSILCCMRHQPSWSSEVVELCKKYREQTVVAIDLAGDETIEGSSLFPGHVKAYAEAVKSGVHRTVHAGEVGSANVVKEAVDTLKTERLGHGYHTLEDATLYNRLRQENMHFEVCPWSSYLTGAWKPDTEHPVVRFKNDQVNYSLNTDDPLIFKSTLDTDYQMTKNEMGFTEEEFKRLNINAAKSSFLPEDEKKELLDLLYKAYGMPSPASAEQCL
B1: the Km in data set [1] was 138 µM; in data set [2] it was 248 µM; in data set [3], 166 µM; in data set [4], 45.3 µM; in data set [5] it was “No reaction”.
